For 26 molecules, inhibition, Selectivity ratio and Ratio IC50 results are on record in ChEMBL document CHEMBL1158565, “Antagonism of 4-substituted 1,4-dihydropyridine-3,5-dicarboxylates toward voltage-dependent L-type Ca2+ channels Ca V 1.3 and Ca V 1.2” (Bioorg Med Chem, 2010).

The target of assay [1] is T1, Voltage-dependent L-type calcium channel subunit alpha-1C (Oryctolagus cuniculus, UniProt P15381). The experiment in a line: Antagonist activity at rabbit Cav1.2 expressed in tsA201 cells assessed as inhibition of voltage pulse-induced calcium current at 1000 nM by whole-cell patch-clamp recording. For orientation: Patch clamp records ionic current or voltage across a cell membrane.
T1 sequence (P15381 whole entry): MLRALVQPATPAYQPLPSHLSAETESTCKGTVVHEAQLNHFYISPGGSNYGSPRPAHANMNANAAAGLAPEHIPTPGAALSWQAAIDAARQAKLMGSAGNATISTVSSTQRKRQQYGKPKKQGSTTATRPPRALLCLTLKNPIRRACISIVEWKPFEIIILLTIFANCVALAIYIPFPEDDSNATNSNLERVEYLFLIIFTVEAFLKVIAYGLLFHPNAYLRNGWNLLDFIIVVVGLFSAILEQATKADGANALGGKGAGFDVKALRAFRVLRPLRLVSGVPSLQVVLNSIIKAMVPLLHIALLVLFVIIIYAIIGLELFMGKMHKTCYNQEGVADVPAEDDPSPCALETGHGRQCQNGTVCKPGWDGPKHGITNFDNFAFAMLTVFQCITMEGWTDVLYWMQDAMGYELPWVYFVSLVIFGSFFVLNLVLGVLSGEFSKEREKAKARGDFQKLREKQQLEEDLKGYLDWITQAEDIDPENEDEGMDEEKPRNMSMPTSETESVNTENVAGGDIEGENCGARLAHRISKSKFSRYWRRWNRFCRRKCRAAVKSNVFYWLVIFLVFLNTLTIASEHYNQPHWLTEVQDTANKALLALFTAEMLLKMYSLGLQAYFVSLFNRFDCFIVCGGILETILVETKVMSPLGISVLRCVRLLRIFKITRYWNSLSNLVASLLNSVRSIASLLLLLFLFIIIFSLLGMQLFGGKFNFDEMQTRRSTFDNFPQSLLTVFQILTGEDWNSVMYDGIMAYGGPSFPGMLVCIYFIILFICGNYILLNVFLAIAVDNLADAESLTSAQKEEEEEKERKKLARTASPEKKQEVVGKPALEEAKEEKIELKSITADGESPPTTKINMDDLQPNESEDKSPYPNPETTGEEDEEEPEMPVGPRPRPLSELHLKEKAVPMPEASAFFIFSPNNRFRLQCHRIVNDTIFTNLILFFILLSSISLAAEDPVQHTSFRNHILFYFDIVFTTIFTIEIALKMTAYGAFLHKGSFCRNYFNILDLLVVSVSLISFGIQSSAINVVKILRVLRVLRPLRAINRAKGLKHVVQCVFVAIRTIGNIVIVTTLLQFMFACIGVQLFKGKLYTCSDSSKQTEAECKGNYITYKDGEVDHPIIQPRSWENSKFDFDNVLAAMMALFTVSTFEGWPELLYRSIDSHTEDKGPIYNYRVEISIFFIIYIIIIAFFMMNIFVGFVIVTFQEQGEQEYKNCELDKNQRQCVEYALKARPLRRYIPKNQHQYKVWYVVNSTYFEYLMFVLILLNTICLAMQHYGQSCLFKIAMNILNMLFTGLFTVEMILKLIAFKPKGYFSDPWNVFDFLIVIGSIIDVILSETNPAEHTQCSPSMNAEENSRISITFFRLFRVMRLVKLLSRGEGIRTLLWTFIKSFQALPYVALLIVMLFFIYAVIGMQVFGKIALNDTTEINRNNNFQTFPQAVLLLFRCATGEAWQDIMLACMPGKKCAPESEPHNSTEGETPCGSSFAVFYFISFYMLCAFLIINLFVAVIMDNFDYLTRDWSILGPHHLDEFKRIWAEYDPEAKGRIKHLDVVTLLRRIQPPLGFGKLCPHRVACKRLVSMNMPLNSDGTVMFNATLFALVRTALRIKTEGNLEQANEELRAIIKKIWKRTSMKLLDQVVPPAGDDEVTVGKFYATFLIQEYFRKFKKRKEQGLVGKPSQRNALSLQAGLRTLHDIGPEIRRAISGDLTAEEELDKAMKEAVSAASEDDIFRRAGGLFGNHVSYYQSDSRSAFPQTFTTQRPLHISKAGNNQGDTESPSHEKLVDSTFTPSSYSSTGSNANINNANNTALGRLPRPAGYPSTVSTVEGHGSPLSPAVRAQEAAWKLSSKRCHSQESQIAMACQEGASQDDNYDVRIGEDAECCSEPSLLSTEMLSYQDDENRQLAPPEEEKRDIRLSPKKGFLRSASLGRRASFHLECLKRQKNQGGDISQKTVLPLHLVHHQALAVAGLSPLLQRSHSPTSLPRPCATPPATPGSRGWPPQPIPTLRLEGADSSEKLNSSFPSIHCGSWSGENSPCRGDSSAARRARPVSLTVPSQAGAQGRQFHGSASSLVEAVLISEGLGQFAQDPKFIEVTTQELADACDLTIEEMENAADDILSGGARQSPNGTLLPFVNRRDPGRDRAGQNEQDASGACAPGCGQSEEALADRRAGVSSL

For assay [2], the target named is Voltage-dependent L-type calcium channel subunit alpha-1D (Rattus norvegicus) (UniProt P27732). The experiment in a line: Antagonist activity at rat Cav1.3 expressed in HEK293 cells assessed as inhibition of voltage pulse-induced calcium current at 10 nM by FLIPR calcium 4 assay. The assay is classed as functional, cell-based. As to conditions: in the assay text read “by whole-cell patch-clamp recording” for “by FLIPR calcium 4 assay”. The essentials:
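Whole-cell patch clamp on tsA201 cells transiently cotransfected with rabbit Cav1.2 α1C or rat Cav1.3 α1D, Cavβ3 and Cavα2δ-1 (1:1:1) plus GFP. GFP cells were recorded after replating at 48 h. Bath (mM): 110 NaCl, 1 MgCl2, 10 BaCl2, 10 HEPES, 10 glucose, 20 CsCl, pH 7.4. Compound was diluted from DMSO stock and perfused. Pulses ran from -60 mV to +10 or 0 mV with tetrodotoxin at about 22 °C. Read-out was percent current inhibition.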

The nature of assay [3]: Selectivity ratio of antagonist activity at rat Cav1.3 to antagonist activity at rabbit Cav1.2 at 10 nM. It is filed as functional. The essentials:
(§1)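 Percent inhibition of Cav1.3 current was divided by that of Cav1.2 at the same concentration. Currents were from whole-cell patch clamp in transiently transfected tsA201 cells: Ba2+ bath, pH 7.4, steps from -60 mV, about 22 °C.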

For assay [4], the target named is T1, Voltage-dependent L-type calcium channel subunit alpha-1C. Put plainly: Antagonist activity at rabbit Cav1.2 expressed in tsA201 cells assessed as inhibition of voltage pulse-induced calcium current at 10 nM by whole-cell patch-clamp recording.
Assay [5] in a line: Selectivity ratio of IC50 for Cav1.2 to IC50 for Cav1.3.
Assay [6] deals with Voltage-dependent L-type calcium channel subunit alpha-1D (Rattus norvegicus) (UniProt P27732). The experiment in a line: Antagonist activity at rat Cav1.3 expressed in HEK293 cells assessed as inhibition of voltage pulse-induced calcium current at 10 nM by whole-cell patch-clamp recording.
Chain of Voltage-dependent L-type calcium channel subunit alpha-1D (Rattus norvegicus) (P27732 whole entry, the tested form may be a part): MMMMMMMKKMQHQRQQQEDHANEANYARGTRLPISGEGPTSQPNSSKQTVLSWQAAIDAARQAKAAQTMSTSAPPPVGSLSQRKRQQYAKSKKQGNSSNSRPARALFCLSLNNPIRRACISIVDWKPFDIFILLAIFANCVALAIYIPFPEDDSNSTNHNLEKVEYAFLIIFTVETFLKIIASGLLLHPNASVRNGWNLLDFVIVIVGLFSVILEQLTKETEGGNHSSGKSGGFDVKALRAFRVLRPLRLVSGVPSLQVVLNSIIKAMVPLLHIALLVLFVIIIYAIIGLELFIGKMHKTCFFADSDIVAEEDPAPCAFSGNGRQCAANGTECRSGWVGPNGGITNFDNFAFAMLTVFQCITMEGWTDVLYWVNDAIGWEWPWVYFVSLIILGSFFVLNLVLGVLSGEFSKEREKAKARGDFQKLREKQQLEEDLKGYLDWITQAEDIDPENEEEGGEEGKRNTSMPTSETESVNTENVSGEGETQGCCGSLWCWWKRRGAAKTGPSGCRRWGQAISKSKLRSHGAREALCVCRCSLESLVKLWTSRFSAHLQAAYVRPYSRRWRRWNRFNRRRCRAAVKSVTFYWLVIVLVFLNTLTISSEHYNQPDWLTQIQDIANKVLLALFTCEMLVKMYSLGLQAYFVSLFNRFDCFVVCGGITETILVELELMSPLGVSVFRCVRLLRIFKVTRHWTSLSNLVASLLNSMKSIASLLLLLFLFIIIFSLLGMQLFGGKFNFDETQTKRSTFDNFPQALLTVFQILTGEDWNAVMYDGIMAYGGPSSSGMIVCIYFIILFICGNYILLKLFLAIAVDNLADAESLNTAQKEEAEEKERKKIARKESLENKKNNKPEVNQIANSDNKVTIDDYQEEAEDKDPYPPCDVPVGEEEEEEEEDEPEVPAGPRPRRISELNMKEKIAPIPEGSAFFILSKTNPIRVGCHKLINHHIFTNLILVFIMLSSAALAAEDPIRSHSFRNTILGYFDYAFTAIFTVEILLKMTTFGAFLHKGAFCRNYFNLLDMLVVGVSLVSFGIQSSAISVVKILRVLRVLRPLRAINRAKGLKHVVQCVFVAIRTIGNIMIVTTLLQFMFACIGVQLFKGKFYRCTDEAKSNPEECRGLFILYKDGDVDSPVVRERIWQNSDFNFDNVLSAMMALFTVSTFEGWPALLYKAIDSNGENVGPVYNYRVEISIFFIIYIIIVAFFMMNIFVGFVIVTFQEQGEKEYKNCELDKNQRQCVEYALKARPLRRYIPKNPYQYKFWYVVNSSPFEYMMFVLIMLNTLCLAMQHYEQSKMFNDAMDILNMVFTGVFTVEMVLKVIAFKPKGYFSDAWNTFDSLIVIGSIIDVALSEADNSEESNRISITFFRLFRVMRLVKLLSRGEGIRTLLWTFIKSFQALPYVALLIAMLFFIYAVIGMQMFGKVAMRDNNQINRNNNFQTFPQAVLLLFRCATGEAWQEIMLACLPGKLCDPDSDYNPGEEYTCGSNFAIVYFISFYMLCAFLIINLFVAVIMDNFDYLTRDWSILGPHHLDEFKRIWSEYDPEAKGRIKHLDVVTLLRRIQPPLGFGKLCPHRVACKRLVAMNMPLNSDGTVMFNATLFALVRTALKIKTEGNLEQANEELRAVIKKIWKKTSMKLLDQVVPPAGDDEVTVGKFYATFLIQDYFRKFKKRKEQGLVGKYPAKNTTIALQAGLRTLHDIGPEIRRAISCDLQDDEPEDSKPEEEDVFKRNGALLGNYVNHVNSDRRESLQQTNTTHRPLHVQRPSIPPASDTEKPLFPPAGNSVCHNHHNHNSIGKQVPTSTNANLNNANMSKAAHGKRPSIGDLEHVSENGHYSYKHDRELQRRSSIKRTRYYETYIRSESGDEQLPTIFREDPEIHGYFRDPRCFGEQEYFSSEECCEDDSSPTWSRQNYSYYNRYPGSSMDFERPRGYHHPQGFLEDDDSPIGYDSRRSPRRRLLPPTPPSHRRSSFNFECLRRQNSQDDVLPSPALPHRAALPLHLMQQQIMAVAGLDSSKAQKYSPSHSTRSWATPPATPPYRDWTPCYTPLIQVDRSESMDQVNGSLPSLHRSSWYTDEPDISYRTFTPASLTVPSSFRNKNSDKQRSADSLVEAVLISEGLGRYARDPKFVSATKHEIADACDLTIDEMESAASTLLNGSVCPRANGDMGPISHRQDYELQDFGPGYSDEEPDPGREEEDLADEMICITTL
A short description of assay [7]: Selectivity ratio of antagonist activity at rat Cav1.3 to antagonist activity at rabbit Cav1.2 at 100 nM. The assay is classed as functional. The essentials:
as §1

The target in assay [8] is Voltage-dependent L-type calcium channel subunit alpha-1D (Rattus norvegicus) (UniProt P27732). The experiment in a line: Antagonist activity at rat Cav1.3 expressed in HEK293 cells assessed as inhibition of voltage pulse-induced calcium current at 100 nM by whole-cell patch-clamp recording.
In assay [9] the target is T1, Voltage-dependent L-type calcium channel subunit alpha-1C. The experiment in a line: Antagonist activity at rabbit Cav1.2 expressed in tsA201 cells assessed as inhibition of voltage pulse-induced calcium current at 100 nM by whole-cell patch-clamp recording.
Assay [10] is described as follows: Selectivity ratio of antagonist activity at rat Cav1.3 to antagonist activity at rabbit Cav1.2 at 200 nM. The assay is classed as functional. The essentials:
as §1

Assay [11] addresses Voltage-dependent L-type calcium channel subunit alpha-1D (Rattus norvegicus) (UniProt P27732). The experiment in a line: Antagonist activity at rat Cav1.3 expressed in HEK293 cells assessed as inhibition of voltage pulse-induced calcium current at 200 nM by whole-cell patch-clamp recording.
Assay [12] deals with T1, Voltage-dependent L-type calcium channel subunit alpha-1C. Put plainly: Antagonist activity at rabbit Cav1.2 expressed in tsA201 cells assessed as inhibition of voltage pulse-induced calcium current at 200 nM by whole-cell patch-clamp recording.
Assay [13] shares this target. Put plainly: Antagonist activity at rabbit Cav1.2 expressed in HEK293 cells assessed as inhibition of voltage pulse-induced calcium current at 1000 nM by FLIPR calcium 4 assay. The assay is classed as functional, cell-based.
The nature of assay [14]: Selectivity ratio of antagonist activity at rat Cav1.3 to antagonist activity at rabbit Cav1.2 at 500 nM. The assay is classed as functional. The essentials:
as §1

The target in assay [15] is Voltage-dependent L-type calcium channel subunit alpha-1D (Rattus norvegicus) (UniProt P27732). The experiment in a line: Antagonist activity at rat Cav1.3 expressed in tsA201 cells assessed as inhibition of voltage pulse-induced calcium current at 500 nM by whole-cell patch-clamp recording.
Assay [16] has as its target T1, Voltage-dependent L-type calcium channel subunit alpha-1C. Put plainly: Antagonist activity at rabbit Cav1.2 expressed in tsA201 cells assessed as inhibition of voltage pulse-induced calcium current at 500 nM by whole-cell patch-clamp recording.

Consider `CCOC(=O)C1=C(C)NC(C)=C(C(=O)OC)C1c1ccc([N+](=O)[O-])cc1` (centres undefined), for which, in assay [1], the inhibition at 1 µM was determined as 48%.
Regarding `CCOC(=O)C1=C(C)NC(C)=C(C(=O)OC)C1c1ccccc1[N+](=O)[O-]` (centres undefined), the inhibition in assay [2] worked out at 26%. Further, the Selectivity ratio in [3] came to 0.63. The inhibition at 0.01 µM in [4] worked out at 41%.
In the case of `COCCOC(=O)C1=C(C)NC(C)=C(C(=O)OC(C)C)C1c1cccc([N+](=O)[O-])c1` (centres undefined), in assay [5], the Ratio IC50 is 20.
As to `CCOC(=O)C1=C(C)NC(C)=C(C(=O)OCC)C1c1cccc([N+](=O)[O-])c1`, in assay [3], the Selectivity ratio amounted to 1.34. Also, the inhibition in assay [6] worked out at 43%. Moreover, the inhibition at 0.01 µM in assay [4] turned out to be 32%.
As for `CCOC(=O)C1=C(C)NC(C)=C(C(=O)OCC)C1c1cccc(Cl)c1`, in [7], the Selectivity ratio worked out at 1.02. Further, the inhibition in [8] was found to be 59%. The inhibition at 0.1 µM in assay [9] came to 58%.
The matching figures for `CCCC1=C(C(=O)OCC)C(c2cccc([N+](=O)[O-])c2)C(C(=O)OCC)=C(CCC)N1`: 1.07, 27% and 25%.
In the case of `CCOC(=O)C1=C(C)NC(C)=C(C(=O)OCC)C1c1cc2cccc(C)c2nc1Cl`, the inhibition at 1 µM in assay [1] came out at 12%.
As for `CCOC(=O)C1=C(CC)NC(C)=C(C(=O)OC)C1c1ccc([N+](=O)[O-])cc1` (centres undefined), the inhibition at 1 µM in assay [1] is 28%.
For `CCOC(=O)C1=C(C)N=C(C)/C(=C(/O)OCC)C1c1ccco1` (centres undefined), the Selectivity ratio in assay [10] is 0.67. Besides, the inhibition in assay [11] is 48%. The inhibition at 0.2 µM in [12] is 72%.
For `CCOC(=O)C1=C(CC)NC(CC)=C(C(=O)OCC)C1c1ccc([N+](=O)[O-])cc1`, in assay [13], the inhibition at 1 µM is 58%.
On to `CC1=C(C(=O)OC(C)(C)C)C(c2cccc([N+](=O)[O-])c2)C(C(=O)OC(C)(C)C)=C(C)N1`, for which the Selectivity ratio in [7] worked out at 0.69. Further, the inhibition in assay [8] was found to be 22%. The inhibition at 0.1 µM in assay [9] was determined as 32%.
For `CCOC(=O)C1=C(C)NC(C)=C(C(=O)OCC)C1c1ccc(OCc2ccc(Br)cc2)cc1`, the inhibition at 1 µM in assay [1] stood at 38%.
Same read-out and setting: the result for `CC1=C(C(=O)OC(C)(C)C)C(c2ccc([N+](=O)[O-])cc2)C(C(=O)OC(C)(C)C)=C(C)N1` reads 36%; that for `CCOC(=O)C1=C(C)N(C)C(C)=C(C(=O)OCC)C1c1cccc([N+](=O)[O-])c1`, 35%.
Regarding `CCOC(=O)C1=C(C)N=C(C)/C(=C(/O)OCC)C1c1cccnc1` (centres undefined), the Selectivity ratio in [10] stood at 0.56. Besides, the inhibition in assay [11] worked out at 14%. Also, in assay [12], the inhibition at 0.2 µM turned out to be 25%.
On to `CCOC(=O)C1=C(C)NC(C)=C(C(=O)OCC)C1c1ccc([N+](=O)[O-])o1`, for which the Selectivity ratio in [10] came to 0.95. Moreover, in assay [11], the inhibition was 41%. The inhibition at 0.2 µM in assay [12] worked out at 43%.
Take `COC(=O)C1=C(C)NC(C)=C(C(=O)OC)C1c1ccccc1[N+](=O)[O-]` [NIFEDIPINE]: the Selectivity ratio in assay [7] came out at 0.67. Besides, in assay [8], the inhibition came to 46%. For the same molecule, in [9], the inhibition at 0.1 µM worked out at 69%.
Take `CCOC(=O)C1=C(C)NC(C)=C(C(=O)OCC)C1c1ccc([N+](=O)[O-])cc1`: the inhibition at 1 µM in [1] came to 48%.
The same measure, in the same setting: as for `CCOC(=O)C1=C(C)N=C(C)/C(=C(/O)OCC)C1/C=C/c1ccccc1` (centres undefined), the figure is 30%.
On to `CCOC(=O)C1=C(C)NC(C)=C(C(=O)OCC)C1c1cccc(C(F)(F)F)c1`, for which the Selectivity ratio in assay [10] was found to be 0.99. For the same molecule, in assay [11], the inhibition was determined as 84%. In [12], the inhibition at 0.2 µM was found to be 85%.
On to `CCOC(=O)C1=C(CC)NC(C)=C(C(=O)OC)C1c1cccc([N+](=O)[O-])c1` (centres undefined), for which the Selectivity ratio in [7] came to 0.72. Moreover, the inhibition in [8] amounted to 55%. Besides, the inhibition at 0.1 µM in assay [9] was determined as 76%.
As to `CCOC(=O)C1=C(C)NC(C)=C(C(=O)OCC)C1c1cc2cc(Br)ccc2[nH]1`, the Selectivity ratio in assay [14] came out at 1.03. The inhibition in assay [15] came out at 43%. Besides, the inhibition at 0.5 µM in assay [16] is 42%.
Regarding `CCOC(=O)C1=C(C)N=C(C)/C(=C(/O)OCC)C1c1cccc(OC)c1` (centres undefined), in [10], the Selectivity ratio turned out to be 0.64. The inhibition in assay [11] is 44%. For the same molecule, the inhibition at 0.2 µM in assay [12] was found to be 69%.
As to `CCOC(=O)C1=C(C)NC(C)=C(C(=O)OCC)C1C(C)c1ccccc1` (centres undefined), the inhibition at 1 µM in [1] worked out at 28%.
Consider `CCOC(=O)C1=C(C)NC(C)=C(C(=O)OCC)C1c1ccc(-c2cccs2)s1`, for which the inhibition at 1 µM in assay [1] was 35%.
For the molecule `CCOC(=O)C1=C(C)NC(C)=C(C(=O)OCC)C1c1ccccc1`, the Selectivity ratio in assay [7] was found to be 0.85. Also, the inhibition in [8] was determined as 41%. Besides, the inhibition at 0.1 µM in [9] turned out to be 48%.

In general, inhibition refers to the relative decrease from the control value, in per cent.
